Measurements as given in ChEMBL document CHEMBL1148754, “4- and 5-aroylindoles as novel classes of potent antitubulin agents” (J Med Chem, 2007).

Key:
[1] = tested on: NCI-H460; experiment: Growth inhibition of human H460 cells after 72 hrs by methylene blue dye assay; assay type: functional, cell-based; conditions: NCI-H460, 72 h
Method in brief: (§1)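 Antiproliferative screen in human cancer lines: KB (oral epidermoid carcinoma), HT29 (colorectal carcinoma), H460 (non-small cell lung carcinoma), TSGH and MKN45 (stomach carcinoma), plus KB-VIN10, an MDR-positive line overexpressing P-gp 170/MDR. Potency is reported as IC50.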

[2] = tested on: MKN-45; experiment: Growth inhibition of human MKN45 cells after 72 hrs by methylene blue dye assay; assay type: functional, cell-based; conditions: MKN-45, 72 h; method in brief: as §1
[3] = tested on: KB; experiment: Growth inhibition of human KB cells after 72 hrs by methylene blue dye assay; assay type: functional, cell-based; method in brief: as §1
[4] = Growth inhibition of human KB-vin10 cells after 72 hrs by methylene blue dye assay; assay type: functional; conditions: KB-VIN10, 72 h; method in brief: as §1
[5] = tested on: TSGH; experiment: Growth inhibition of human TSGH cells after 72 hrs by methylene blue dye assay; assay type: functional, cell-based; method in brief: as §1
[6] = tested on: HT-29; experiment: Growth inhibition of human HT29 cells after 72 hrs by methylene blue dye assay; assay type: functional, cell-based; conditions: HT-29, 72 h; method in brief: as §1
[7] = molecular target: Tubulin (Homo sapiens) (UniProt P68371+Q9H4B7+P0DPH7+P68366+Q13509+Q71U36+P04350+Q3ZCM7+P07437+P68363+Q9BQE3+Q6PEY2+Q13885+Q9BVA1+Q9BUF5); experiment: Displacement of [3H]colchicine from tubulin at 5 uM; assay type: protein-complex assay
[8] = molecular target: Tubulin; experiment: Inhibition of tubulin polymerization in presence of microtubule associated proteins after 30 mins; assay type: protein-complex assay, Homo sapiens

Row | IC50 [1] [nM] | IC50 [2] [nM] | IC50 [3] [nM] | IC50 [6] [nM] | Activity [7] [%] | IC50 [8] [nM] | SMILES | IC50 [4] [nM] | IC50 [5] [nM]
1 | 2100 | 1500 | 2900 | 1700 | – | – | COc1cc(C(=O)c2cc3ccccc3[nH]2)cc(OC)c1OC | 2800 | 1800
2 | 53.8 | 49.1 | 50.7 | 46.4 | 74 | 2000 | COc1cc(C(=O)c2cccc3[nH]ccc23)cc(OC)c1OC | 51.4 | 54.4
3 | 530 | 396 | 520 | 460 | – | – | COc1cc(C(=O)c2ccc3c(ccn3CC(=O)O)c2)cc(OC)c1OC | 476 | 548
4 | > 10000 | > 10000 | > 10000 | > 10000 | – | – | COc1cc(C(=O)c2ccc3c(ccn3CCC(=O)O)c2)cc(OC)c1OC | > 10000 | > 10000
5 | 5100 | 2900 | 5200 | 4600 | – | – | COc1cc(C(=O)c2ccc3c(ccn3CCN(C)C)c2)cc(OC)c1OC | 4900 | 4900
6 | 1700 | 980 | 1600 | 1000 | – | – | COc1cc(C(=O)c2c[nH]c3ccccc23)cc(OC)c1OC | 1500 | 1100
7 | > 10000 | 5200 | > 10000 | 9600 | – | – | COc1cc(C(=O)n2ccc3ccccc32)cc(OC)c1OC | > 10000 | 8400
8 | 520 | 480 | 510 | 330 | – | – | COc1cc(C(=O)c2ccc3cc[nH]c3c2)cc(OC)c1OC | 452 | 430
9 | 295 | 210 | 310 | 250 | – | – | COc1cc(C(=O)c2cccc3cc[nH]c23)cc(OC)c1OC | 284 | 310
10 | 28.8 | 21.6 | 22.1 | 22.4 | 75 | 1900 | COc1cc(C(=O)c2cccc3c2ccn3C)cc(OC)c1OC | 26.1 | 26.9
11 | 1600 | 470 | 1800 | 1200 | – | – | COc1cc(C(=O)c2ccc3c(ccn3C(C)C)c2)cc(OC)c1OC | 1600 | 1100
12 | – | – | – | – | 89 | – | COc1ccc(/C=C\c2cc(OC)c(OC)c(OC)c2)cc1O | – | –
13 | 2000 | 680 | 1900 | 1800 | – | – | CCCn1ccc2cc(C(=O)c3cc(OC)c(OC)c(OC)c3)ccc21 | 2100 | 1500
14 | 38 | 31 | 36 | 32 | 81 | 1200 | CCn1ccc2cc(C(=O)c3cc(OC)c(OC)c(OC)c3)ccc21 | 40 | 41
15 | 112 | 88 | 104 | 100 | 71 | 2200 | COc1cc(C(=O)c2ccc3[nH]ccc3c2)cc(OC)c1OC | 111 | 103
16 | 14.1 | 11.2 | 13.6 | 10.5 | 84 | 1100 | COc1cc(C(=O)c2ccc3c(ccn3C)c2)cc(OC)c1OC | 12.5 | 13.4
17 | 39 | 33 | 39 | 34 | 78 | 1800 | COc1cc(C(=O)c2ccc3c(ccn3CO)c2)cc(OC)c1OC | 35 | 43

Row | SMILES | IC50 [1] [nM] | IC50 [2] [nM] | IC50 [3] [nM] | IC50 [6] [nM] | Activity [7] [%] | IC50 [8] [nM] | IC50 [4] [nM] | IC50 [5] [nM]
18 | COc1cc2c(c(OC)c1OC)-c1ccc(OC)c(=O)cc1[C@@H](NC(C)=O)CC2 [COLCHICINE] | 19 | 13 | – | – | – | – | 120 | –
